Measurements from ChEMBL document CHEMBL1671681, “Distribution of serotypes, genotypes, and resistance determinants among macrolide-resistant Streptococcus pneumoniae isolates” (2010).
In brackets after ≈: the same amount, converted by molar mass.

Legend:
Format in all cases: functional
Streptococcus pneumoniae [1] = assay: Antimicrobial activity against erythromycin-resistant Streptococcus pneumoniae assessed as resistant isolates by broth microdilution method
Summary of the method: (§1)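 Isolates were tested by broth microdilution in commercial microtiter trays. Medium was cation-adjusted Mueller-Hinton broth supplemented with 3 to 5% lysed horse blood. MICs were interpreted by CLSI criteria. For penicillin, the pre-2008 breakpoints were applied (susceptible ≤0.06 mg/liter).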

Streptococcus pneumoniae [2] = assay: Antimicrobial activity against erythromycin-resistant Streptococcus pneumoniae assessed as susceptible isolates by broth microdilution method; summary of the method: as §1
Streptococcus pneumoniae [3] = assay: Antimicrobial activity against erythromycin-resistant Streptococcus pneumoniae by broth microdilution method
Summary of the method: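 Isolates were tested by broth microdilution in commercial microtiter trays. Medium was cation-adjusted Mueller-Hinton broth supplemented with 3 to 5% lysed horse blood. MICs were interpreted by CLSI criteria.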

Streptococcus pneumoniae [4] = assay: Antimicrobial activity against erythromycin-resistant Streptococcus pneumoniae by broth microdilution method in presence of clavulanic acid
Summary of the method: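 Broth microdilution in commercial pre-made microtiter trays using cation-adjusted Mueller-Hinton broth with 3 to 5% lysed horse blood. Pneumococcal isolates were tested, and MICs were interpreted by CLSI criteria.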

Streptococcus pneumoniae [5] = assay: Antimicrobial activity against erythromycin-resistant Streptococcus pneumoniae assessed as resistant isolates by broth microdilution method in presence of clavulanic acid; summary of the method: as §1
Streptococcus pneumoniae [6] = assay: Antimicrobial activity against erythromycin-resistant Streptococcus pneumoniae assessed as susceptible isolates by broth microdilution method in presence of clavulanic acid; summary of the method: as §1

| Compound | Activity (Streptococcus pneumoniae [1]) | Activity (Streptococcus pneumoniae [2]) | MIC50 (Streptococcus pneumoniae [3]) | MIC90 (Streptococcus pneumoniae [3]) | MIC (Streptococcus pneumoniae [4]) | MIC50 (Streptococcus pneumoniae [4]) | MIC90 (Streptococcus pneumoniae [4]) | Activity (Streptococcus pneumoniae [5]) | Activity (Streptococcus pneumoniae [6]) | MIC (Streptococcus pneumoniae [3]) |
| --- | --- | --- | --- | --- | --- | --- | --- | --- | --- | --- |
| CC1(C)S[C@@H]2[C@H](NC(=O)Cc3ccccc3)C(=O)N2[C@H]1C(=O)O [PENICILLIN G] | 68.6% | 24.5% | 2 µg/mL (≈ 5.98 µM) | 4 µg/mL (≈ 12 µM) |  |  |  |  |  |  |
| C[C@@H](O)[C@H]1C(=O)N2C(C(=O)O)=C(S[C@@H]3CN[C@H](C(=O)N(C)C)C3)[C@H](C)[C@H]12 [MEROPENEM] | 34.3% | 33.3% | 0.5 µg/mL (≈ 1.3 µM) | 1 µg/mL (≈ 2.61 µM) |  |  |  |  |  |  |
| CC(=O)NC[C@H]1CN(c2ccc(N3CCOCC3)c(F)c2)C(=O)O1 [LINEZOLID] | 0% | 100% | 1 µg/mL (≈ 2.96 µM) | 1 µg/mL (≈ 2.96 µM) |  |  |  |  |  |  |
| CC1(C)S[C@@H]2[C@H](NC(=O)[C@H](N)c3ccc(O)cc3)C(=O)N2[C@H]1C(=O)O [AMOXICILLIN] |  |  |  |  | < 2 µg/mL | < 2 µg/mL | > 8 µg/mL | 28.4% | 66.7% |  |
| CCC[C@@H]1C[C@@H](C(=O)N[C@@H]([C@H]2O[C@H](SC)[C@H](O)[C@@H](O)[C@H]2O)[C@H](C)Cl)N(C)C1 [CLINDAMYCIN] | 67.6% | 30.4% | > 2 µg/mL | > 2 µg/mL |  |  |  |  |  |  |
| O=C(N[C@H](CO)[C@H](O)c1ccc([N+](=O)[O-])cc1)C(Cl)Cl [CHLORAMPHENICOL] | 33.3% | 66.7% | 4 µg/mL (≈ 12.4 µM) | 8 µg/mL (≈ 24.8 µM) |  |  |  |  |  |  |
| COc1c(N2C[C@@H]3CCCN[C@@H]3C2)c(F)cc2c(=O)c(C(=O)O)cn(C3CC3)c12 [MOXIFLOXACIN] | 0% | 100% |  |  |  |  |  |  |  |  |
| CC[C@H]1OC(=O)[C@H](C)[C@@H](O[C@H]2C[C@@](C)(OC)[C@@H](O)[C@H](C)O2)[C@H](C)[C@@H](O[C@@H]2O[C@H](C)C[C@H](N(C)C)[C@H]2O)[C@](C)(O)C[C@@H](C)C(=O)[C@H](C)[C@@H](O)[C@]1(C)O [ERYTHROMYCIN] | 100% | 0% | > 2 µg/mL | > 2 µg/mL |  |  |  |  |  | > 2 µg/mL |
| CN[C@H](CC(C)C)C(=O)N[C@H]1C(=O)N[C@@H](CC(N)=O)C(=O)N[C@H]2C(=O)N[C@H]3C(=O)N[C@H](C(=O)N[C@H](C(=O)O)c4cc(O)cc(O)c4-c4cc3ccc4O)[C@H](O)c3ccc(c(Cl)c3)Oc3cc2cc(c3O[C@@H]2O[C@H](CO)[C@@H](O)[C@H](O)[C@H]2O[C@H]2C[C@](C)(N)[C@H](O)[C@H](C)O2)Oc2ccc(cc2Cl)[C@H]1O [VANCOMYCIN] | 0% | 100% | < 0.5 µg/mL | < 0.5 µg/mL |  |  |  |  |  |  |
| CN(C)[C@@H]1C(O)=C(C(N)=O)C(=O)[C@@]2(O)C(O)=C3C(=O)c4c(O)cccc4[C@@](C)(O)[C@H]3C[C@@H]12 [TETRACYCLINE] | 74.5% | 24.5% | ≥ 8 µg/mL | ≥ 8 µg/mL |  |  |  |  |  |  |
| CC[C@H]1OC(=O)[C@H](C)[C@@H](O[C@H]2C[C@@](C)(OC)[C@@H](O)[C@H](C)O2)[C@H](C)[C@@H](O[C@@H]2O[C@H](C)C[C@H](N(C)C)[C@H]2O)[C@](C)(O)C[C@@H](C)CN(C)[C@H](C)[C@@H](O)[C@]1(C)O [AZITHROMYCIN] | 100% | 0% | > 2 µg/mL | > 2 µg/mL |  |  |  |  |  | > 2 µg/mL |
| COc1c(N2CCNC(C)C2)c(F)cc2c(=O)c(C(=O)O)cn(C3CC3)c12 (stereo not drawn) [GATIFLOXACIN] | 0% | 100% | < 0.5 µg/mL | < 0.5 µg/mL |  |  |  |  |  | < 0.5 µg/mL |
| CO/N=C(\C(=O)N[C@@H]1C(=O)N2C(C(=O)O)=C(COC(C)=O)CS[C@H]12)c1csc(N)n1 [CEFOTAXIME] | 5.9% | 62.7% | 1 µg/mL (≈ 2.2 µM) | 2 µg/mL (≈ 4.39 µM) |  |  |  |  |  |  |
| C[C@H]1COc2c(N3CCN(C)CC3)c(F)cc3c(=O)c(C(=O)O)cn1c23.C[C@H]1COc2c(N3CCN(C)CC3)c(F)cc3c(=O)c(C(=O)O)cn1c23.O [LEVOFLOXACIN] | 0% | 100% | 1 µg/mL | 1 µg/mL |  |  |  |  |  |  |
